Screening data from PubChem.
In the library only some 3.3% were active in any assay of this set; here they are far more common.
FGF22 binding = binders of recombinant human FGF22 by thermal shift; SYPRO orange fluorescence; percent of sucrose octasulfate shift, DMSO zero; activity (Tm shift, normalised), % at 9.99 µM; 340,000 tested, 1.5% active; AID 651658;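 active means mean Tm shift, scaled 0 neutral to 100 positive control, at about 1.3% or above, every replicate too, limit read from the data; inconclusive means no clear call, values can overlap the other calls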
Target sequence (Q9HCT0 whole entry, looked up): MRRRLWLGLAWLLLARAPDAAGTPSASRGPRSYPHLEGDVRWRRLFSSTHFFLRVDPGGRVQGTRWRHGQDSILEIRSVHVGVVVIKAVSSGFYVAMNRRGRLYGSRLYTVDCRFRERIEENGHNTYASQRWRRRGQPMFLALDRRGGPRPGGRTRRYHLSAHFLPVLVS
DENV2 CPE = DENV2-induced cell death inhibition; DENV2-infected cells, cytopathic effect rescue, plate reader; CPE inhibition, % at 9.99 µM; 350,000 tested, 1.7% active; AID 651640; in the data active means CPE inhibition above about 20%, passing the limit was not always enough; inconclusive means no clear call, values can overlap the other calls; tested in BHK-21 cells;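 further: 0% = median of neutral control wells and 100% = median of positive control wells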
PglD DTNB = inhibitors of Campylobacter jejuni PglD acetyltransferase; purified PglD enzyme, DTNB colorimetric CoA detection; 360,000 tested, 0.098% active; inhibition, % at 12.5 µM; in the data active means inhibition above about 16%, passing the limit was not always enough; inconclusive means no clear call, values can overlap the other calls
E-selectin induc = E-selectin induction on HUVECs; P16581; HUVEC E-selectin immunofluorescence imaging; normalized: neutral wells 0, TNF-alpha wells 100; activation, % at 7.58 µM; 260,000 tested, 0.37% active;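 active means mean E-selectin-positive cell signal at least 10% of the positive control, reached in at least 60% of replicates, without over 20% cell loss; inconclusive means no rule given, readout overlaps actives, possibly toxicity-flagged; inactive means the rest, including those meeting only one limit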
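Assay system: HUVEC, human umbilical vein endothelial cells / Amount: 3,000 HUVEC/well / Controls: TNF-alpha positive control, DMSO neutral control / Compound dosing: single concentration / Medium: EGM-2 over gelatin coat / Evaluation: percent E-selectin-positive cells / Signal: immunofluorescence imaging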
XiGFP reactiv = reactivates the inactive X chromosome in mouse fibroblasts. 360,000 tested, 0.055% active. activation, % at 7.58 µM. AID 743238. XiGFP mouse fibroblasts, % GFP-positive cells imaging, 3 d; cells co-treated with 5-aza-dC sensitizer; scaled so ellipticine positive control = 100%;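 active means mean normalized replicate activation at least 10% and every replicate at or above 10%; inconclusive means only one of the two criteria met; inactive means mean below 10% and not all replicates reach 10%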;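 further: 0% = median of on-plate neutral control wells and 100% = ellipticine 6 µM median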
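Schedule: 3 d treatment, 15 min room-temperature fixation; system: 68-5-11 XiGFP fibroblast line; buffer or medium: DMEM plus 5-aza-dC sensitizer; control set: ellipticine 6 µM positive control; compound: one concentration, pinned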
C2C12 statin = protects C2C12 myotubes from simvastatin toxicity | ATP luminescence, 48 h; scaled: DMSO 0, geranylgeraniol control 100 | rescue of ATP level, % at 7.49 µM | 330,000 tested, 0.78% active | AID 602340;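 active means mean ATP rescue above about 67%, or every replicate alone reaching that limit, limit read from the data, passing the limit was not always enough; inconclusive means no clear call, values can overlap the other calls; inactive means mean under the limit and some replicate under it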;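 further: myotubes were challenged with 10 µM simvastatin during compound exposure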
* = called active by the depositor; ? = inconclusive; . = no result shown.

SMILES	FGF22 binding	DENV2 CPE	PglD DTNB	E-selectin induc	XiGFP reactiv	C2C12 statin
CN1C(=O)c2cc(NC(=O)c3cccc(F)c3)ccc2OC[C@H]2O[C@@H](CC(=O)NCc3ccccc3Cl)CC[C@H]21	1.6*	-12	-1	0	0	-14
CCCn1c(SCC(=O)Nc2cc(Cl)ccc2Cl)n[nH]c1=O	43*	-5	4	0	0	10
C[C@@H]1CN([C@@H](C)CO)C(=O)c2cc(NS(C)(=O)=O)ccc2O[C@H]1CN(C)S(=O)(=O)c1cccs1	0	?	-4	0	-1	-12
S=C(NCCc1ccccn1)Nc1ccc(Cl)cc1	0	16	.	-1	0	.
CC(=O)NS(=O)(=O)c1ccc(NC(=O)c2ccc(-n3nc(C)cc3C)cc2)cc1	43*	3	3	-1	0	6
Cc1ccc(S(=O)(=O)N(C)C[C@@H]2Oc3ccc(N(C)C)cc3C(=O)N([C@H](C)CO)C[C@H]2C)cc1	0	-1	-4	36*	0	-2
Cn1nc(C(F)(F)F)c(/C=N/OC(=O)c2ccccc2Cl)c1SCc1ccc(Cl)cc1	.	.	3	.	.	-124
O=C(C[C@H]1C=C[C@@H](NC(=O)c2ccccc2)[C@H](CO)O1)NCc1ccc(Oc2ccccc2)cc1	0	-4	-2	0	0	6
C[C@@H]1CCCCO[C@H](CN(C)C(=O)CCCN(C)C)[C@@H](C)CN([C@@H](C)CO)C(=O)c2cc(NC(=O)Nc3ccc(C(F)(F)F)cc3)ccc2O1	0	-2	-1	0	0	44
COCC(=O)N1CCCCN2[C@@H](CO)[C@H](c3ccc(C#Cc4ccccc4)cc3)[C@@H]2C1	0	12	-1	0	0	26
CC=Cc1ccc2n(c1=O)C[C@H]1[C@H](CO)[C@@H](C(=O)NCCC)N(CC3CCCC3)[C@@H]21 (mixture of isomers)	0	-6	1	0	0	5
Cc1ccc(S(=O)(=O)Nc2ccc3c(c2)CC(=O)N([C@H](C)CO)C[C@H](C)[C@@H](CN(C)C(=O)Nc2cccc4ccccc24)O3)cc1	0	96*	-4	2	0	15
C[C@@H]1CN([C@@H](C)CO)C(=O)c2cc(/C=C/c3ccccc3)cnc2O[C@H]1CN(C)C(=O)C1CC1	.	.	.	0	-1	29
Cc1cc(C)cc(NC(=O)Cc2ccc(NC3=NC4CS(=O)(=O)CC4S3)cc2)c1 (stereo not given)	0	-1	1	51*	0	3
O=C(Cn1c(-c2ccccc2)c[n+]2ccsc12)c1ccc([N+](=O)[O-])cc1	43*	-1	2	.	0	.
CC(C)NC(=O)N(C)C[C@@H]1Oc2c(NS(C)(=O)=O)cccc2C(=O)N([C@H](C)CO)C[C@@H]1C	0	2	0	0	-1	-11
CC(=O)N1[C@H](CO)[C@@H]2c3ccccc3N(S(=O)(=O)c3cccc(C)c3)C[C@@H]21	0	15	-1	1	0	19
CC(OC(=O)Cc1coc2ccc3ccccc3c12)C(=O)Nc1ncc(Cl)cc1Cl (stereo not given)	.	.	.	-1	0	.
O=C(CCN1CCc2ccccc2C1)c1ccc2c(c1)OCCO2	.	.	0	.	.	-2
COc1ccc2c3c([nH]c2c1)[C@H](CO)N(C(=O)c1ccccc1)CC31CN(S(=O)(=O)c2cccs2)C1	0	82*	.	0	0	.
Cc1noc(C)c1NC(=O)Nc1ccc2c(c1)C(=O)N([C@@H](C)CO)C[C@@H](C)[C@H](CN(C)S(=O)(=O)c1ccc(Cl)cc1)OCCCC[C@@H](C)O2	0	3	0	0	0	.
CC(=O)N(C)c1ccc(OCC(O)COc2ccc(N(C)C(C)=O)cc2)cc1	.	.	-3	.	.	125*
CCS(=O)(=O)N1CC2(C1)[C@H](c1ccccc1)[C@H](CO)N2C(=O)c1ccccc1	.	-7	.	0	0	.
COc1ccc([C@@H]2CC=CC[C@@H](C)Oc3ccccc3C(=O)N(C)[C@@H](C(C)C)C(=O)N2)c(OC)c1 (mixture of isomers)	.	.	.	.	0	.
C[C@@H]1CN([C@@H](C)CO)C(=O)c2cc(NC(=O)CCC(F)(F)F)ccc2O[C@@H]1CN(C)S(=O)(=O)c1ccc(F)cc1	0	?	-1	0	0	-4
